Consider 6 compounds from ChEMBL document CHEMBL5335796, “Novel Psilocin Prodrugs with Altered Pharmacological Properties as Candidate Therapies for Treatment-Resistant Anxiety Disorders” (J Med Chem, 2024).

Data set [1] is described as follows: Drug metabolism in human intestine S9 fraction assessed as psilocin formation at 2.5 uM after 120 mins by LC-MS analysis. In kind it is ADME, subcellular. The settings on record: s9, 2 h. Put shortly: (§1)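 2.5 μM compound in 50 mM potassium phosphate pH 7.4 with 3 mM MgCl2, 1 mM EDTA and an NADPH regenerating system. Incubated at 37 °C with human liver or intestinal S9 or microsomes (400 μg/mL protein) or 10% human AB serum. Acetonitrile quench, then LC-MS; psilocin concentration read at 120 min.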

Data set [2] is described as follows: Metabolic stability in human liver microsomes assessed as half life at 2.5 uM measured upto 120 mins in presence of NADPH by LC-MS analysis. In kind it is ADME, Microsome. As to conditions: microsomes, 2 h, 2.5 µM. The method in brief: (§2)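 2.5 μM compound at 37 °C in 50 mM potassium phosphate pH 7.4 with 3 mM MgCl2, 1 mM EDTA and an NADPH regenerating system. […] Sampled at 0–120 min in 20-min steps, acetonitrile quench, LC-MS of parent. T1/2 from one-phase exponential decay fit.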
For orientation: Microsomes from liver hold many membrane-bound enzymes, among them those of drug oxidation.

Data set [3] is described as follows: Drug metabolism in C57BL/6 mouse assessed as psilocin formation at 10 mg/kg, po measured after 8 hrs by LC-MS analysis. In kind it is ADME, organism-based. As to conditions: in vivo.
Data set [4] is described as follows: Metabolic stability in human liver S9 fraction assessed as half life at 2.5 uM measured upto 120 mins in presence of NADPH by LC-MS analysis. It counts as ADME, subcellular. The settings on record: s9, 2 h, 2.5 µM. The method in brief:
as §2

The subject of another data set is Mus musculus. Briefly: Psychedelic activity in mouse assessed as head-twitch response at 1 mg/kg, po measured after 15 to 30 mins. It counts as functional, organism-based. As to conditions: time 15-30 min. The method in brief:
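C57BL/6 mice, singly housed for 2 days, with 30-min predose chamber acclimation. Single oral 1 mg/kg dose from 100 mM DMSO stock diluted in 0.9% saline; vehicle 1% DMSO in saline. Video-recorded after dosing; head twitches scored blind per 15-min interval (reference time course) or for the 15–30 min window. n = 2–4; one-way ANOVA.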

A short description of data set [5]: Drug metabolism in human serum assessed as psilocin formation at 2.5 uM after 120 mins by LC-MS analysis. In kind it is ADME, cell-free. The settings on record: 2 h. Put shortly:
as §1

The nature of data set [6]: Drug metabolism in human intestine microsomes assessed as psilocin formation at 2.5 uM after 120 mins by LC-MS analysis. In kind it is ADME, Microsome. The settings on record: 2 h. The method in brief: as §1
Data set [7] in a line: Drug metabolism in human liver S9 fraction assessed as psilocin formation at 2.5 uM after 120 mins by LC-MS analysis. In kind it is ADME, subcellular. As to conditions: s9, 2 h. The method in brief:
as §1

Data set [8] can be described thus: Drug metabolism in po dosed C57BL/6 mouse assessed as psilocin formation measured upto 24 hrs by LC-MS analysis. It counts as ADME, organism-based. As to conditions: in vivo, dose 1-10 mg/kg.
The nature of data set [9]: Drug metabolism in human liver microsomes assessed as psilocin formation at 2.5 uM after 120 mins by LC-MS analysis. In kind it is ADME, Microsome. As to conditions: 2 h. Put shortly:
as §1

Data set [10] can be described thus: Metabolic stability in human intestine microsomes assessed as half life at 2.5 uM measured upto 120 mins in presence of NADPH by LC-MS analysis. As to conditions: 2 h. It counts as ADME, Microsome. Put shortly: as §2
A short description of data set [11]: Metabolic stability in human intestine S9 fraction assessed as half life at 2.5 uM measured upto 120 mins in presence of NADPH by LC-MS analysis. It counts as ADME, subcellular. The settings on record: s9, 2 h. Put shortly: as §2
Data set [12] can be described thus: Metabolic stability in human serum assessed as half life at 2.5 uM measured upto 120 mins in presence of NADPH by LC-MS analysis. In kind it is ADME, cell-free. As to conditions: 2 h. The method in brief:
as §2

The source made the active and inactive calls. No cut-off for these calls is given here.

As for `CN(C)CCc1c[nH]c2cccc(O[Si](C)(C)C(C)(C)C)c12`, the Drug metabolism was 0 µM in [1]; “Metabolite_Notdetected” in [3]; 0 µM in [5]; 0 µM in [6]; 0 µM in [7]; “Dose-Dependent Effect” in data set [8]. The Drug metabolism in data set [9] stood at 0.012 µM. For the same compound, the figures for the t1/2 in [2] and in [4] were 347 min and 191 min, respectively. For the same compound, the outcome with Mus musculus was Active.
Consider `CN(C)CCc1c[nH]c2cccc(OC(=O)c3cccc4c3OCCO4)c12`, for which the Drug metabolism in data set [1] is 0 µM; in data set [3], “Metabolite_Notdetected”; in [5], 0 µM; in data set [6] it was 0 µM; in data set [7] it was 0.145 µM; in data set [8] it was “Dose-Dependent Effect”. For the same compound, in data set [9], the Drug metabolism was found to be 0.329 µM. For the same compound, the t1/2 in data set [2] is given as 390 min; in [4], 529 min; in data set [10], 113 min. Further, the outcome in the data set on Mus musculus was inactive.
As for `CN(C)CCc1c[nH]c2cccc(OC(=O)c3c(F)c(F)c(F)c(F)c3F)c12`, the Drug metabolism in data set [1] is 0.533 µM; in data set [3], “Metabolite_Notdetected”; in data set [5], 0.45 µM; in data set [6] it was 0.786 µM; in data set [7], 1.244 µM; in data set [8], “Dose-Dependent Effect”. In data set [9], the Drug metabolism was determined as 2.554 µM. In addition, the t1/2 in data set [2] is reported as 1 min; in data set [4], 1 min; in data set [11], 56 min; in data set [12], 0.7 min; in data set [10] it was 32 min. For the same compound, the result in the data set with Mus musculus was Active.
`CCCC(=O)OCOc1cccc2[nH]cc(CCN(C)C)c12`: the Drug metabolism is 0.018 µM in data set [1]; “Metabolite_Notdetected” in [3]; 0 µM in data set [5]; 0.043 µM in data set [6]; 0.012 µM in [7]; “Dose-Dependent Effect” in data set [8]. In addition, in data set [9], the Drug metabolism stood at 0.073 µM. Besides, the t1/2 in data set [2] is recorded as 3 min; in [4] it was 4 min; in [11] it was 241 min; in data set [12], 2 min; in data set [10], 74 min. Besides, the outcome with Mus musculus was inactive.
Turning to `CN(C)CCc1cn(C(=O)OCc2ccccc2)c2cccc(OC(=O)OCc3ccccc3)c12`, the Drug metabolism was 0 µM in data set [1]; “Metabolite_Notdetected” in data set [3]; 0 µM in [5]; 0 µM in data set [6]; 0 µM in data set [7]; “Dose-Dependent Effect” in [8]. Further, the Drug metabolism in data set [9] came out at 0 µM. For the same compound, the t1/2 in [2] was found to be 52 min; in data set [4], 22 min; in [11], 16 min; in data set [12] it was 0.8 min; in data set [10], 13 min.
As for `CN(C)CCc1c[nH]c2cccc(OC(=O)c3ccc(Br)cc3)c12`, the Drug metabolism was 0 µM in data set [1]; “Metabolite_Notdetected” in data set [3]; 2.01 µM in data set [5]; 0.018 µM in data set [6]; 0.689 µM in data set [7]; “Dose-Dependent Effect” in data set [8]. The Drug metabolism in data set [9] came out at 1.31 µM. The t1/2 came out at 87 min in data set [2]; 39 min in data set [4]; 69 min in data set [11]; 19 min in [12]; 71 min in data set [10].
